In PubChem BioAssay:
Records with an inconclusive call do not appear. Active and inactive are the calls of the source.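 Rule for the calls, unless noted: active = viability at or below 27.92% in each of two runs, the all-compound median minus 4 SD; inconclusive = no clear call, values can overlap the other calls; inactive = the rest.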

Legend:
[1] = OD615 S. cerevisiae growth inhibition, permissive medium, pilot counter-assay, permissive growth control for S. cerevisiae lifespan shortening project (AID 705;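 active = growth inhibition above 25% in both replicates, a cutoff set 3 SD above the mean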); conditions: OD615, 24 h, at 10 µM, hits give high values
Procedure, shortened: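 System: Engineered DeaD yeast | Buffer or medium: SC raffinose/galactose permissive medium | Incubation: Cells pre-grown 4 h, then 24 h compound exposure, 30 °C humidified | Measured by: Absorbance (optical density) at 615 nm | Read-out: Reduction in yeast growth (OD615)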

[2] = Restrictive medium S. cerevisiae growth inhibition, OD615, pilot screen of yeast lifespan reduction project, restrictive growth control (AID 706;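 active = growth inhibition above a set limit, 3 SD over mean compound inhibition, in both replicates, cut at about 43% in these data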;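 note: modified DeaD lifespan yeast strain shifted to restrictive glucose medium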); conditions: OD615, 48 h, at 10 µM, hits give high values
Procedure, shortened: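 Material: modified S. cerevisiae; Medium: glucose-based CSMM-D restrictive medium; Compound dosing: one concentration, 10 µM final, 0.25% DMSO; Incubation: 48 h compound exposure at 30 °C; Measured by: OD615.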

[3] = viability gain of MRP-1-high H69AR cells under doxorubicin, pilot screen, MRP-1 activator project, CellTiter-Glo, duplicate (AID 807;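 active = viability increase at or above a cutoff of the median across tested compounds plus 3 SD, cut at about 8.5% in these data, passing the limit was not always enough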;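 note: compound pretreatment 18-22 h then 72 h combined with doxorubicin; 0% = doxorubicin alone and 100% = vehicle without doxorubicin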); conditions: H69AR viability with doxorubicin, CellTiter-Glo luminescence; at 10 µM; hits give high values
[4] = growth suppression of PTEN-deleted HCT116, pilot screen, cell-based, HCT116 clonal line, CellTiter-Glo (AID 824); conditions: 60 h, at 10 µM, hits give low values;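 note: 0% = 20 µM Hyamine control and 100% = vehicle cell control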
[5] = inhibitors of the yeast RAM network, pilot screen, dse1pr::URA3 reporter, 5-FOA selection (AID 869;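 active = inhibition over a set limit, the all-compound mean plus 3 SD, in both replicate runs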;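 note: 0% = DMSO wells with no growth and 100% = 10 µM 1-NA-PP1 with full growth; RAM network block rescues cells from 5-FOA so hits raise OD615 growth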); conditions: S. cerevisiae dse1pr::URA3 5-FOA growth, OD615, 2 d; at 10 µM; hits give high values; strain carries analog-sensitive mutant Cbk1 kinase
[6] = RAM signaling pathway blockade in yeast – S. cerevisiae, Pdr1DBD-CYC8 efflux-inhibited sensitized strain, primary screen (AID 1298;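 active = RAM network inhibition above 8.4% in each of two replicates, 3 SD over the compound average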;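 note: 0% = DMSO untreated cells without growth and 100% = 10 µM 1-NA-PP1 full growth; higher means more yeast growth rescued from 5-FOA killing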); conditions: S. cerevisiae cbk1-as DSE1-URA3 strain, 5-FOA growth OD615, 2 d; at 50 µM; hits give high values

COc1ccc(C)cc1NC(=O)CN(c1ccccc1)S(C)(=O)=O
inactive: growth inhibition [1] -7.61% | growth inhibition [2] -4.67% | viability increase [3] -1.58% | viability [4] 96% | inhibition [5] 0.74% | RAM network inhibition [6] 5.82%

COCCCNC(=O)c1cn(C)c(=O)c2cc(OC)c(OC)cc12
inactive: growth inhibition [1] -8.69% | growth inhibition [2] -8.96% | viability increase [3] -2.69% | viability [4] 103% | inhibition [5] 1.8% | RAM network inhibition [6] 0.56%

CCOC(=O)C1CCN(C(=O)c2oc3ccc(S(=O)(=O)N4CC(C)CC(C)C4)cc3c2C)CC1 (stereo not given)
inactive: growth inhibition [1] 1.57% | growth inhibition [2] -4.64% | viability increase [3] -6.15% | viability [4] 52.7% | inhibition [5] -1.02% | RAM network inhibition [6] 5.32%

Cc1ccc(CNC(=O)c2oc3ccc(S(=O)(=O)N4CCC5(CC4)OCCO5)cc3c2C)cc1
inactive: growth inhibition [1] -11% | growth inhibition [2] -10% | viability increase [3] -0.6% | viability [4] 52.6% | inhibition [5] 1.35% | RAM network inhibition [6] 2.87%

O=C1c2ccccc2C(=O)N1CSc1nnnn1-c1ccccc1
inactive: growth inhibition [1] -1.45% | growth inhibition [2] 31.4% | viability increase [3] -2.14% | viability [4] 104% | inhibition [5] 2.01% | RAM network inhibition [6] 6.61%

COCCNC(=O)c1ccc2c(=O)n(CCOC)c(=O)[nH]c2c1
inactive: growth inhibition [1] -8.7% | growth inhibition [2] -15.7% | viability increase [3] -3.33% | viability [4] 91.3% | inhibition [5] 0.805% | RAM network inhibition [6] 0.78%

CCn1c(C)c2c(C)nnc(C)c2c1C
inactive: growth inhibition [1] -7.03% | growth inhibition [2] -3.61% | viability increase [3] -3.11% | viability [4] 91.5% | inhibition [5] 1.05% | RAM network inhibition [6] -0.52%

CCOC(=O)c1ccc(NC(=O)c2cccc(S(=O)(=O)N3CCOCC3)c2)cc1
inactive: growth inhibition [1] -9.14% | growth inhibition [2] -4.13% | viability increase [3] -0.35% | viability [4] 57.2% | inhibition [5] 2.96% | RAM network inhibition [6] 7.23%

Cc1cccc(N(C)C(=O)CCS(=O)(=O)c2cccc3nonc23)c1
inactive: growth inhibition [1] -5.82% | growth inhibition [2] 0.54% | viability increase [3] -4.98% | viability [4] 96.3% | inhibition [5] 1.06% | RAM network inhibition [6] 5.74%

O=C(Cc1c(C(=O)O)[nH]c2ccccc12)Nc1ccc2c(c1)OCO2
inactive: growth inhibition [1] -7.96% | growth inhibition [2] -0.57% | viability increase [3] -2.23% | viability [4] 99.7% | inhibition [5] 0.445% | RAM network inhibition [6] 2.01%

C/C(=C1/SC(=S)N(CCC(=O)O)C1=O)c1ccc(O)cc1
inactive: growth inhibition [1] -5.09% | growth inhibition [2] -8.91% | viability increase [3] 1.4% | viability [4] 98.1% | inhibition [5] 1.2% | RAM network inhibition [6] 0.45%

CCOC(=O)N1CCN(S(=O)(=O)c2cc(Br)cc3c2N(C(=O)C2CC2)CC3)CC1
inactive: growth inhibition [1] -3.63% | growth inhibition [2] 7.68% | viability increase [3] -1.65% | viability [4] 99.5% | inhibition [5] 0.715% | RAM network inhibition [6] 5.87%

Cc1c(C)[n+](=O)c(-c2ccc(F)cc2)c(C)n1[O-]
inactive: growth inhibition [1] -1.22% | growth inhibition [2] 3.79% | viability increase [3] -3.29% | viability [4] 98.3% | inhibition [5] 0.535% | RAM network inhibition [6] 4.01%

CCOC(=O)N1CCC(NC(=O)C(CC(C)C)NC(=O)C2CCCCC2)CC1 (stereo not given)
inactive: growth inhibition [1] -6.28% | growth inhibition [2] -1.08% | viability increase [3] -2.08% | viability [4] 100% | inhibition [5] 2.41% | RAM network inhibition [6] 1.8%

CS(=O)(=O)N(CC(=O)NCc1ccncc1)c1cc(Cl)cc(Cl)c1
inactive: growth inhibition [1] -7.62% | growth inhibition [2] -10.8% | viability increase [3] -2.29% | viability [4] 105% | inhibition [5] 1.33% | RAM network inhibition [6] 0.15%

Cc1oc(-c2cccc(Cl)c2)nc1CN1CCC(C(=O)N2CCN(c3ccccn3)CC2)CC1
inactive: growth inhibition [1] -5.81% | growth inhibition [2] -1.31% | viability increase [3] -7.36% | inhibition [5] 0.99% | RAM network inhibition [6] 4.79%
active: viability [4] 27%

CCCCS(=O)CC(CS(=O)CCCC)OC(=O)c1ccc(C)cc1 (stereo not given)
inactive: growth inhibition [1] -10.6% | growth inhibition [2] -7.7% | viability increase [3] -1.14% | viability [4] 96.3% | inhibition [5] 1.73% | RAM network inhibition [6] 0.87%

C=CCn1c(C)cc(C(=O)COc2nncc3ccccc23)c1C
inactive: growth inhibition [1] -10.3% | growth inhibition [2] -15% | viability increase [3] -2.37% | viability [4] 74.2% | inhibition [5] 2.32% | RAM network inhibition [6] 0.87%

c1cncc(CNc2nc(N3CCOCC3)nc(N3CCOCC3)n2)c1
inactive: growth inhibition [1] -10.4% | growth inhibition [2] 1.83% | viability increase [3] -2.97% | viability [4] 91.8% | inhibition [5] 1.27% | RAM network inhibition [6] 1.95%

CCN(CC)CCN1C(=O)C(=O)/C(=C(/O)c2ccc(C)cc2)C1c1ccncc1 (stereo not given)
inactive: growth inhibition [1] 2.04% | growth inhibition [2] -2.02% | viability increase [3] 0.64% | viability [4] 97.9% | inhibition [5] 0.635% | RAM network inhibition [6] 5.38%

CCC(C)NC(=O)c1cn(C)c(=O)c2cc(OC)c(OC)cc12 (stereo not given)
inactive: growth inhibition [1] -6.39% | growth inhibition [2] -12.4% | viability increase [3] -3.24% | viability [4] 99.7% | inhibition [5] 1.1% | RAM network inhibition [6] 5.28%

O=C(Oc1ccc(Cl)cc1)N1CCCCC1
inactive: growth inhibition [1] -8.34% | growth inhibition [2] 3.42% | viability increase [3] 0.94% | viability [4] 103% | inhibition [5] -0.1% | RAM network inhibition [6] 4.56%

O=C(O)CCC(=O)CCC(=O)c1ccc(Cl)cc1
inactive: growth inhibition [1] 8.94% | growth inhibition [2] -2.93% | viability increase [3] -1.69% | viability [4] 94.3% | inhibition [5] -0.55% | RAM network inhibition [6] 5.32%

COCCNC(=O)C1c2ccccc2C(=O)N(CCOC)C1c1ccc(F)cc1 (stereo not given)
inactive: growth inhibition [1] -6.02% | growth inhibition [2] 3.31% | viability increase [3] -2.15% | viability [4] 101% | inhibition [5] 1.29% | RAM network inhibition [6] 0.46%

CC(C)Cn1c(SCC#N)nc2ccccc2c1=O
inactive: growth inhibition [1] -0.35% | growth inhibition [2] -14.3% | viability increase [3] -1.74% | viability [4] 88% | inhibition [5] 1.18% | RAM network inhibition [6] 5.88%

CC(C)c1cc(=O)oc2c3c4c(cc12)CCCN4CCC3
inactive: growth inhibition [1] 0.175% | growth inhibition [2] 9.32% | viability increase [3] -4.62% | viability [4] 57.8% | inhibition [5] 1.84% | RAM network inhibition [6] 3.62%

CCOc1ccccc1N(CC(=O)Nc1ccc2c(c1)OCO2)S(C)(=O)=O
inactive: growth inhibition [1] -8.59% | growth inhibition [2] -22.3% | viability increase [3] -0.96% | viability [4] 100% | inhibition [5] 1.7% | RAM network inhibition [6] -0.87%

COc1cc(C(=O)N2CCN(c3cccc(C)c3C)CC2)cc(OC)c1OC
inactive: growth inhibition [1] 0.72% | growth inhibition [2] 9.77% | viability increase [3] -5.32% | inhibition [5] -0.125% | RAM network inhibition [6] 10.1%
active: viability [4] 20.1%

c1ccc(-n2nnnc2-n2ccnc2)cc1
inactive: growth inhibition [1] 3.38% | growth inhibition [2] 1.55% | viability increase [3] -0.62% | viability [4] 109% | inhibition [5] 0.76% | RAM network inhibition [6] 0.92%

CN(C)c1ccc(NC(=S)c2ccccn2)cc1
inactive: growth inhibition [1] 4.71% | growth inhibition [2] -11.2% | viability increase [3] -8.3% | viability [4] 47.2% | inhibition [5] 1.82% | RAM network inhibition [6] 3.01%

O=C(CCCOc1ccccc1)N1CCCc2ccccc21
inactive: growth inhibition [1] -0.835% | growth inhibition [2] -2.99% | viability increase [3] -2.01% | viability [4] 92.2% | inhibition [5] 0.825% | RAM network inhibition [6] 2.37%

CCOC(=O)C(C(=O)Nc1cccc(C)n1)C1CCCCC1 (stereo not given)
inactive: growth inhibition [1] -6.76% | growth inhibition [2] -0.005% | viability increase [3] 1.76% | viability [4] 88.1% | inhibition [5] 3.22% | RAM network inhibition [6] 2.72%

Cc1c(-c2ccco2)[n+](=O)c2c(n1[O-])CCCCC2
inactive: growth inhibition [1] -4.97% | growth inhibition [2] -4.29% | viability increase [3] -1.32% | viability [4] 105% | inhibition [5] 1.32% | RAM network inhibition [6] 8.4%

CCN(Cc1ccccc1)S(=O)(=O)c1ccc(C(=O)Nc2nnc(C3CC3)o2)cc1
inactive: growth inhibition [1] -5.06% | growth inhibition [2] -18.6% | viability increase [3] -4.27% | inhibition [5] 2.35% | RAM network inhibition [6] 5.05%
active: viability [4] 22.8%

COc1ccc(C2C(C(=O)N3CCN(c4ccccc4F)CC3)c3ccccc3C(=O)N2C)cc1 (stereo not given)
inactive: growth inhibition [1] -12.2% | growth inhibition [2] -6.36% | viability increase [3] -5.64% | viability [4] 74.3% | inhibition [5] 1.3% | RAM network inhibition [6] 4.16%

Cc1cccc(N(CC(=O)Nc2c(C)n(C)n(-c3ccccc3)c2=O)S(C)(=O)=O)c1
inactive: growth inhibition [1] -9.29% | growth inhibition [2] -0.62% | viability increase [3] -0.12% | viability [4] 106% | inhibition [5] 1.61% | RAM network inhibition [6] 1.64%

CCOc1ccccc1NC(=O)CSc1ccccc1
inactive: growth inhibition [1] -17.2% | growth inhibition [2] -2.58% | viability increase [3] -2.94% | viability [4] 85.8% | inhibition [5] 0.255% | RAM network inhibition [6] 2.06%

O=C1C(=O)N(CCCn2ccnc2)C(c2cccnc2)/C1=C(/O)c1ccc(Br)cc1 (stereo not given)
inactive: growth inhibition [1] -7.97% | growth inhibition [2] 7.01% | viability increase [3] -0.15% | viability [4] 104% | inhibition [5] 1.9% | RAM network inhibition [6] 4%

O=C(Nc1ccc(Cl)cc1)N(Cc1cccs1)Cc1cccs1
inactive: growth inhibition [1] -13.9% | growth inhibition [2] -21.5% | viability increase [3] -0.55% | viability [4] 64.9% | inhibition [5] 2.13% | RAM network inhibition [6] 8.73%

CCOC(=O)N1CCN(C(=O)CN(c2cccc(C)c2)S(=O)(=O)c2ccccc2)CC1
inactive: growth inhibition [1] -9.07% | growth inhibition [2] -2.69% | viability increase [3] -2.44% | viability [4] 97.8% | inhibition [5] -0.31% | RAM network inhibition [6] 0.62%
